ChEMBL document CHEMBL3580554, “Design, synthesis, and anticonvulsant activity of new hybrid compounds derived from 2-(2,5-dioxopyrrolidin-1-yl)propanamides and 2-(2,5-dioxopyrrolidin-1-yl)butanamides” (J Med Chem, 2015)
The source made the active and inactive calls. The calls are words filed in the database; no cut-off is given here.

Assays:
[1] = system: Mus musculus; assay: Anticonvulsant activity in Swiss mouse assessed as protection against seizures at 300 mg/kg, ip dosed 0.25 hrs before initiation of maximal electroconvulsions by maximal electroshock test; format: functional
How it was run: (§1)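 Mice were dosed i.p. at a fixed 300 or 100 mg/kg (6 Hz: 100 mg/kg only). Protection was then scored against MES, sc PTZ or 6 Hz seizures at pretreatment times of 0.25, 0.5, 1 and 2 h. Groups were four mice, scored as number protected / number tested. This also gives the time course and time of peak effect.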

[2] = system: Mus musculus; assay: Anticonvulsant activity in Swiss mouse assessed as protection against seizures at 300 mg/kg, ip dosed 0.5 hrs before initiation of maximal electroconvulsions by maximal electroshock test; format: functional; how it was run: as §1
[3] = system: Mus musculus; assay: Anticonvulsant activity in Swiss mouse assessed as protection against seizures at 300 mg/kg, ip dosed 1 hr before initiation of maximal electroconvulsions by maximal electroshock test; format: functional; how it was run: as §1
[4] = system: Mus musculus; assay: Anticonvulsant activity in Swiss mouse assessed as protection against seizures at 300 mg/kg, ip dosed 2 hrs before initiation of maximal electroconvulsions by maximal electroshock test; format: functional; how it was run: as §1
[5] = system: Mus musculus; assay: Anticonvulsant activity in Swiss mouse assessed as protection against seizures at 100 mg/kg, ip dosed 0.25 hrs before initiation of maximal electroconvulsions by maximal electroshock test; format: functional; how it was run: as §1
[6] = system: Mus musculus; assay: Anticonvulsant activity in Swiss mouse assessed as protection against seizures at 100 mg/kg, ip dosed 0.5 hrs before initiation of maximal electroconvulsions by maximal electroshock test; format: functional; how it was run: as §1
[7] = system: Mus musculus; assay: Anticonvulsant activity in Swiss mouse assessed as protection against seizures at 100 mg/kg, ip dosed 1 hr before initiation of maximal electroconvulsions by maximal electroshock test; format: functional; how it was run: as §1
[8] = system: Mus musculus; assay: Anticonvulsant activity in Swiss mouse assessed as protection against seizures at 100 mg/kg, ip dosed 2 hrs before initiation of maximal electroconvulsions by maximal electroshock test; format: functional; how it was run: as §1
[9] = system: Mus musculus; assay: Anticonvulsant activity in Swiss mouse assessed as protection against seizures at 300 mg/kg, ip dosed 0.25 hrs before pentylenetetrazole challenge by subcutaneous pentylenetetrazole seizure test; format: functional; how it was run: as §1
[10] = system: Mus musculus; assay: Anticonvulsant activity in Swiss mouse assessed as protection against seizures at 300 mg/kg, ip dosed 0.5 hrs before pentylenetetrazole challenge by subcutaneous pentylenetetrazole seizure test; format: functional; how it was run: as §1
[11] = system: Mus musculus; assay: Anticonvulsant activity in Swiss mouse assessed as protection against seizures at 300 mg/kg, ip dosed 1 hr before pentylenetetrazole challenge by subcutaneous pentylenetetrazole seizure test; format: functional; how it was run: as §1
[12] = system: Mus musculus; assay: Anticonvulsant activity in Swiss mouse assessed as protection against seizures at 300 mg/kg, ip dosed 2 hrs before pentylenetetrazole challenge by subcutaneous pentylenetetrazole seizure test; format: functional; how it was run: as §1
[13] = system: Mus musculus; assay: Anticonvulsant activity in Swiss mouse assessed as protection against seizures at 100 mg/kg, ip dosed 0.25 hrs before pentylenetetrazole challenge by subcutaneous pentylenetetrazole seizure test; format: functional; how it was run: as §1
[14] = system: Mus musculus; assay: Anticonvulsant activity in Swiss mouse assessed as protection against seizures at 100 mg/kg, ip dosed 0.5 hrs before pentylenetetrazole challenge by subcutaneous pentylenetetrazole seizure test; format: functional; how it was run: as §1
[15] = system: Mus musculus; assay: Anticonvulsant activity in Swiss mouse assessed as protection against seizures at 100 mg/kg, ip dosed 1 hr before pentylenetetrazole challenge by subcutaneous pentylenetetrazole seizure test; format: functional; how it was run: as §1
[16] = system: Mus musculus; assay: Anticonvulsant activity in Swiss mouse assessed as protection against seizures at 100 mg/kg, ip dosed 2 hrs before pentylenetetrazole challenge by subcutaneous pentylenetetrazole seizure test; format: functional; how it was run: as §1
[17] = system: Mus musculus; assay: Anticonvulsant activity in Swiss mouse model of 6 Hz psychomotor seizure mode assessed as protection against seizures at 100 mg/kg, ip dosed 0.25 hrs before 6 Hz electrical stimulation by 6 Hz test; format: functional; how it was run: as §1
[18] = system: Mus musculus; assay: Anticonvulsant activity in Swiss mouse model of 6 Hz psychomotor seizure mode assessed as protection against seizures at 100 mg/kg, ip dosed 0.5 hrs before 6 Hz electrical stimulation by 6 Hz test; format: functional; how it was run: as §1
[19] = system: Mus musculus; assay: Anticonvulsant activity in Swiss mouse model of 6 Hz psychomotor seizure mode assessed as protection against seizures at 100 mg/kg, ip dosed 1 hr before 6 Hz electrical stimulation by 6 Hz test; format: functional; how it was run: as §1
[20] = system: Mus musculus; assay: Anticonvulsant activity in Swiss mouse model of 6 Hz psychomotor seizure mode assessed as protection against seizures at 100 mg/kg, ip dosed 2 hrs before 6 Hz electrical stimulation by 6 Hz test; format: functional; how it was run: as §1
[21] = species on record: Rattus norvegicus; assay: Inhibition of [3H]BTX binding to sodium channel site 2 in rat cerebral cortex synaptosomes at 100 uM incubated for 60 mins by scintillation counting based radioligand displacement assay; format: subcellular
How it was run: (§2)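 Synaptoneurosomal preparations from rat cerebral cortex were used. The read-out was inhibition of specific [3H]BTX binding to the voltage-sensitive sodium channel (site 2), expressed as % inhibition of control specific binding. Compounds were tested at 1, 10, 100 and 500 μM. Inhibition above 50% was taken as significant.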

[22] = species on record: Rattus norvegicus; assay: Inhibition of [3H]BTX binding to sodium channel site 2 in rat cerebral cortex synaptosomes at 10 uM incubated for 60 mins by scintillation counting based radioligand displacement assay; format: subcellular; how it was run: as §2
[23] = species on record: Rattus norvegicus; assay: Inhibition of [3H]BTX binding to sodium channel site 2 in rat cerebral cortex synaptosomes at 1 uM incubated for 60 mins by scintillation counting based radioligand displacement assay; format: subcellular; how it was run: as §2
[24] = system: Mus musculus; assay: Anticonvulsant activity in ip dosed Swiss mouse assessed as protection against seizures measured at 0.25 hrs of time to peak effect by maximal electroshock test; format: functional
How it was run: (§3)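 Median effective doses (ED50, mg/kg) were determined i.p. in mice at the time of peak effect in the MES, sc PTZ or 6 Hz tests. Only compounds giving at least 50% protection at 100 mg/kg in that test were taken forward.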

[25] = system: Mus musculus; assay: Anticonvulsant activity in ip dosed Swiss mouse assessed as protection against seizures measured at 0.25 hrs of time to peak effect by subcutaneous pentylenetetrazole seizure test; format: functional; how it was run: as §3
[26] = system: Mus musculus; assay: Anticonvulsant activity in ip dosed Swiss mouse assessed as protection against seizures measured at 0.25 hrs of time to peak effect by 6 Hz test by 6 Hz psychomotor seizure test; format: functional; how it was run: as §3
[27] = Toxicity in ip dosed Swiss mouse assessed as induction of motor performance impairment measured within 60 seconds measured at 0.25 hrs of time to peak effect by Chimney test; format: organism-based; conditions: in vivo
How it was run: (§4)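 Neurotoxicity was measured i.p. in mice by the chimney test for motor impairment. It was given as the median neurotoxic dose (TD50, mg/kg) at the time of peak effect.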

[28] = species on record: Mus musculus; assay: Protective index, ratio of neurotoxic TD50 in Swiss mouse by Chimney test to anticonvulsant ED50 in Swiss mouse measured at 0.25 hrs of time to peak effect by maximal electroshock test
How it was run: (§5)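 Protective index was calculated as TD50 (chimney test, mouse, i.p.) divided by ED50 from the matching MES, sc PTZ or 6 Hz test, both taken at the time of peak effect.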

[29] = species on record: Mus musculus; assay: Protective index, ratio of neurotoxic TD50 in Swiss mouse by Chimney test to anticonvulsant ED50 in Swiss mouse measured at 0.25 hrs of time to peak effect by 6 Hz test by 6 Hz psychomotor seizure test; format: functional; how it was run: as §5
[30] = species on record: Mus musculus; assay: Protective index, ratio of neurotoxic TD50 in Swiss mouse by Chimney test to anticonvulsant ED50 in Swiss mouse measured at 0.5 hrs of time to peak effect by maximal electroshock test; how it was run: as §5
[31] = system: Mus musculus; assay: Anticonvulsant activity in ip dosed Swiss mouse assessed as protection against seizures measured at 0.5 hrs of time to peak effect by maximal electroshock test; format: functional; how it was run: as §3
[32] = system: Mus musculus; assay: Anticonvulsant activity in ip dosed Swiss mouse assessed as protection against seizures measured at 0.5 hrs of time to peak effect by subcutaneous pentylenetetrazole seizure test; format: functional; how it was run: as §3
[33] = system: Mus musculus; assay: Anticonvulsant activity in ip dosed Swiss mouse assessed as protection against seizures measured at 0.5 hrs of time to peak effect by 6 Hz test by 6 Hz psychomotor seizure test; format: functional; how it was run: as §3
[34] = Toxicity in ip dosed Swiss mouse assessed as induction of motor performance impairment measured within 60 seconds measured at 0.5 hrs of time to peak effect by Chimney test; format: organism-based; conditions: in vivo; how it was run: as §4
[35] = species on record: Mus musculus; assay: Protective index, ratio of neurotoxic TD50 in Swiss mouse by Chimney test to anticonvulsant ED50 in Swiss mouse measured at 0.5 hrs of time to peak effect by 6 Hz test by 6 Hz psychomotor seizure test; format: functional; how it was run: as §5
[36] = species on record: Rattus norvegicus; assay: Inhibition of [3H]BTX binding to sodium channel site 2 in rat cerebral cortex synaptosomes at 500 uM incubated for 60 mins by scintillation counting based radioligand displacement assay; format: subcellular; how it was run: as §2
[37] = species on record: Rattus norvegicus; assay: Inhibition of [125I]omega-conotoxin GVIA binding to N-type calcium channel in rat cerebral cortex synaptosomes at 100 uM incubated for 30 mins by scintillation counting based radioligand displacement assay; format: subcellular
[38] = species on record: Rattus norvegicus; assay: Inhibition of [125I]omega-conotoxin GVIA binding to N-type calcium channel in rat cerebral cortex synaptosomes at 200 uM incubated for 30 mins by scintillation counting based radioligand displacement assay; format: subcellular

Compound: COCC(C(=O)N1CCN(c2cccc(C(F)(F)F)c2)CC1)N1C(=O)CCC1=O (racemic)
- Activity [1]: 25%
- Activity [2]: 50%
- Activity [3]: 100%
- Activity [4]: 100%
- Activity [5]: 100%
- Activity [6]: 75%
- Activity [7]: 50%
- Activity [8]: 0%
- Activity [9]: 100%
- Activity [10]: 100%
- Activity [11]: 75%
- Activity [12]: 75%
- Activity [13]: 50%
- Activity [14]: 50%
- Activity [15]: 50%
- Activity [16]: 50%
- Activity [17]: 100%
- Activity [18]: 100%
- Activity [19]: 75%
- Activity [20]: 25%
- inhibition [21]: 38.7%
- inhibition [22]: 14.6%
- inhibition [23]: 5.7%
- ED50 [24]: 58.1 mg/kg
- ED50 [25]: > 120 mg/kg
- ED50 [26]: 57.6 mg/kg
- TD50 at 0.25 h [27]: 203 mg/kg
- Ratio TD50/ED50 [28]: 3.49
- Ratio TD50/ED50 [29]: 3.52
- Ratio TD50/ED50 [30]: 2.32
- ED50 [31]: 85.1 mg/kg
- ED50 [32]: > 120 mg/kg
- ED50 [33]: > 120 mg/kg
- TD50 at 0.5 h [34]: 197 mg/kg
- Ratio TD50/ED50 [35]: 2.64
- inhibition [36]: 77.6%
- inhibition [37]: inactive
- inhibition [38]: 3.2%
